# Screens deposited in PubChem by several laboratories.
# Compounds with a hit are over-represented: about 3.5% of the library has one in this group of screens.
# NF-kB expr up = activators of NF-kB expression in neurons, primary screen, cell-based, HTS. human neuronal cells, NF-kB reporter expression; active compounds read high. fold change at 12.5 µM. 190,000 compounds, 1.6% hits; in the data active = fold change above about 3.3
# FLuc stim CS = FLuc activators, initial screening, artefact control for FLuc-dependent activation tests, biochemical, ATPlite luminescence | Luciferin 4-monooxygenase (Photinus pyralis), P08659 | ATPlite luciferase biochemical, 10 min; 0 = ATP-free wells, 1 = DMSO control | activation factor at 10 µM | 200,000 tested, under 10 active | AID 1027, 2008;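 active = luciferase activation factor, scaled between plate controls, of at least 2 with compound at 10 µM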
# Target sequence (P08659 whole entry, looked up): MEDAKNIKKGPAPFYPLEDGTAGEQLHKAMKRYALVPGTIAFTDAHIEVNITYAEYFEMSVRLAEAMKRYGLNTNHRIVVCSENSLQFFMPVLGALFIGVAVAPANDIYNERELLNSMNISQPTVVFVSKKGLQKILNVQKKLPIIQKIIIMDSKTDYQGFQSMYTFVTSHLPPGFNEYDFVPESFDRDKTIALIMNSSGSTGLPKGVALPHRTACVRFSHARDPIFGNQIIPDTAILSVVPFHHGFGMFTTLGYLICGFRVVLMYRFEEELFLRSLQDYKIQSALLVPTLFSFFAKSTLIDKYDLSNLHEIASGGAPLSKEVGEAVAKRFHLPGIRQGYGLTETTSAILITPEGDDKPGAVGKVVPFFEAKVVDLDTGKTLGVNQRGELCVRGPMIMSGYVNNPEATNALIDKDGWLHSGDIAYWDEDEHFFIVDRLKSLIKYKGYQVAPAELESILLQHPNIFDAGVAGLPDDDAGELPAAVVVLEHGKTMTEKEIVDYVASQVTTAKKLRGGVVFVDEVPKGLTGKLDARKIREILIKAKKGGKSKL
#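 Assay system – cell-free luciferase reagent · Medium – PBS-based ATP solution · Dosing – test compounds dosed from 2 mM stocks in 100% DMSO · Timing – 10 min, room temperature · Technique – light output (luminescence) · Measure – luminescence gain marking luciferase activators · Controls – No-ATP low control, compound-free enzyme-plus-ATP high control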
# FLuc inh counter = firefly luciferase enzyme inhibitors, primary screen, artefact control for luciferase-based inhibitor screens, biochemical, luminescence, ATPLite; 10 min; AID 1006, 2008; 200,000 compounds, 1.5% hits; Luciferin 4-monooxygenase (Photinus pyralis), P08659; inhibition, % at 10 µM;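 active = inhibition above about 50% when tested at 10 µM, limit read from the data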
# Pf gametocyte = late stage P. falciparum gametocyte viability inhibitors, primary screen, ATP luminescence, HTS | P. falciparum stage V gametocytes, 24 h | inhibition, % at 10.9 µM | 150,000 compounds, 0.065% hits | AID 743093, 2013;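 active = inhibition above the mean plus 3 SD of compounds within the control limits, set per campaign, cut at about 38% in these data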
# APP 5'UTR act = activators of APP 5'UTR luciferase reporter, primary screen, SH-SY5Y cells; activation, % at 2 µM; SH-SY5Y APP 5'UTR luciferase reporter, luminescence; zero percent = DMSO vehicle wells; AID 1276, 2008; 190,000 compounds, 1% hits;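 active = activation above a set limit, based on mean plus 3 SD of controls, cut at about 140% in these data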
# STAT1 activator = STAT1 signaling activators, primary screen, cell-based, HTS, luciferase reporter; 200,000 compounds, 2.6% hits; activation (% of control), % at 5.5 µM; AID 932, 2007; NIH 3T3 STAT1-luciferase reporter, IFN-gamma, luminescence; 100% = IFN-gamma alone, no compound;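 active = activation above the screen-wide mean activation plus 3 SD, cut at about 130% in these data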
# Numbers stand for hits; . = inactive; / = no result shown.
SMILES,NF-kB expr up,FLuc stim CS,FLuc inh counter,Pf gametocyte,APP 5'UTR act,STAT1 activator
O=C(O)/C=C/C(=O)Nc1ccc(N2CCOCC2)nc1N1CCOCC1,/,/,/,.,/,/
O=C(Nc1ccccc1)c1cc2ccccc2c(=O)s1,.,.,.,.,.,146
COc1ccc(Oc2cc(C)c3ccccc3n2)cc1,.,.,.,.,.,.
O=C(Nc1nc2ccccc2[nH]1)C1CCCO1 (centres undefined),.,.,.,.,.,.
COCCNC(=O)/C(C#N)=C/c1cc(C)n(-c2ccc(C)cc2)c1C,6.2,.,72,.,154,145
CCc1ccn2cc(-c3ccc4c(c3)OCO4)nc2c1,/,/,/,.,/,/
O=C(CSc1ccc2ccccc2c1)N1CCN(c2ccc(O)cc2)CC1,/,/,/,.,/,/
CN(C)c1ccc(N=Cc2ccco2)cc1,.,.,.,/,152.8,150.4
CCOc1oc(-c2ccc(OC)cc2)nc1C(F)(F)F,.,.,.,/,.,.
Cc1ccc(-c2nc(N/N=C/c3ccccc3[N+](=O)[O-])c3ccccc3n2)cc1,.,.,64,/,.,.
O=C(c1ccco1)N1CCN(c2ncnc3c(-c4ccccc4)nsc23)CC1,.,.,.,.,.,129
CC(C)c1ccc2nc(N)sc2c1,.,.,67,.,.,.
Cc1ccc(C(=O)n2c(=S)nc3ccccn32)cc1,.,.,96,/,184,150
COc1ccc(C(=O)NCCC2=CCCCC2)cc1,3.4,.,50,.,154,138
O=C(/C=C/c1ccc2c(c1)OCO2)Nc1c(C(=O)O)[nH]c2ccccc12,.,.,91,.,.,.
Cc1nnc(SCCn2c(N3CC(C)CC(C)C3)nc3c2c(=O)[nH]c(=O)n3C)s1 (centres undefined),.,.,.,.,.,.
CCOc1ccc(NC(=O)c2nccnc2CO)cc1,.,.,63,/,.,144
Brc1ccc(-c2cnco2)cc1,.,.,.,.,.,.
O=C(Cc1ccccc1)N1CCN=C1SCc1cccc([N+](=O)[O-])c1,.,.,.,.,.,.
CCOc1ccc(NC(=O)CN2C(=O)CSC(C)C2=O)cc1 (centres undefined),.,.,.,.,.,131
CCOc1ccc2nc(NC(=O)c3ccc(C)o3)sc2c1,/,/,/,.,/,/
Cc1ccccc1NC(=O)c1csc2c1CCCC2,.,.,.,/,.,.
COc1ccc(NC(=O)c2csc3c2CCCC3)cc1,7.3,.,.,/,159,142
Cc1ccccc1-c1nnc(-c2ccccc2)o1,4.2,.,.,/,138,131
CCOC(=O)c1ccc(C(=O)OCC)c(NC(=S)Nc2ccc([N+](=O)[O-])cc2OC)c1,.,.,.,/,.,.
SMILES,NF-kB expr up,FLuc stim CS,FLuc inh counter,Pf gametocyte,APP 5'UTR act,STAT1 activator
CCCC(=O)Nc1ccc(NC(=O)c2ccccc2OC)cn1,.,.,.,/,.,.
C(=N\Nc1ccc2ccccc2n1)/c1ccc2c(c1)OCCO2,.,.,93,.,.,.
Cc1ccc(OC(=O)c2ccc(S(=O)(=O)N(C)C)cc2)c(-n2nc3ccccc3n2)c1,4.5,.,.,/,.,.
Cc1cnc(NC(=O)COc2ccccc2Cl)s1,.,.,91,/,.,.
S=C(N/N=C/c1ccc2ncccc2c1)Nc1ccccc1,.,.,55,.,.,.
CC(=O)Nc1ccc(NC(=O)c2ccnn2C)cc1,/,/,/,.,/,/
O=C(N/N=C/c1ccc[nH]1)c1ccc(O)cc1,.,.,.,.,.,.
NNC(=O)CCc1nc2ccc(O)cc2[nH]1,.,.,.,.,.,.
Cc1cc(C(=O)NCCC2=CCCCC2)ccc1[N+](=O)[O-],.,.,.,.,.,133
COc1ccc(/C=N/NC(=S)Nc2cccc(C(=O)O)c2)cc1,.,.,56,.,.,.
C[C@H]1NC(=O)[C@@]2(C)[C@H](c3ccccc3)[C@H]3COc4ccccc4[C@@H]3N2C1=O,/,/,/,.,/,/
CCN(CC)c1ccc(N=Cc2ccccc2[N+](=O)[O-])cc1,.,.,66,.,.,.
Nc1c(C(=O)c2ccc(Cl)cc2)sc2nc3c(cc12)CCC3,.,.,.,.,135.2,.
CC(CN)(NS(=O)(=O)c1ccccc1)c1ccccc1 (centres undefined),/,/,/,.,/,/
O=C(Cc1cccs1)Nc1ccc(-c2nc3ccccc3[nH]2)cc1,.,.,.,/,152,145
CCOC(=O)[C@H]1[C@H]2COc3ccccc3[C@@H]2N2C(=O)c3ccc(C)cc3NC(=O)[C@@]12C,/,/,/,.,/,/
C(=N\Nc1nc(-c2cccnc2)nc2ccccc12)/c1ccccc1,/,/,/,.,/,/
CC(C)(C)C1CCc2c(C(=O)N/N=C/c3cccs3)csc2C1 (centres undefined),.,.,.,/,.,129
Cc1ccc(-c2cc(C(=O)N/N=C/c3c[nH]c4ccccc34)[nH]n2)cc1,.,.,.,.,.,.
COC(=O)[C@H](Cc1ccccc1)[C@@H](C)OS(N)(=O)=O,/,/,/,.,/,/
COC(=O)c1ccc(-c2nc(-c3cccs3)no2)cc1,.,.,72,/,136,.
COc1ccc2c(c1)CCc1c(C(=O)NCc3cccnc3)noc1-2,.,.,.,/,.,.
COc1ccc(-c2noc(-c3ccc(Br)o3)n2)cc1,/,/,/,.,/,/
CC(C)(C)NC(=S)NNC(=O)c1ccc2ncccc2c1,.,.,.,.,.,136
O=C(Oc1ccc(-c2cnc3ccccc3n2)cc1)c1cc([N+](=O)[O-])ccc1Cl,.,.,.,.,.,.
SMILES,NF-kB expr up,FLuc stim CS,FLuc inh counter,Pf gametocyte,APP 5'UTR act,STAT1 activator
CN(C(=O)c1cccc(Nc2ccc(-c3ccc4c(c3)OCCO4)nn2)c1)C1CCCCC1,.,.,77,/,.,.
CCCCc1ccc(-c2nc(N)n[nH]2)cc1,.,.,68,.,.,.
Cc1cc(N/N=C\c2ccccc2)nc(-c2ccccc2O)n1,.,.,65,/,.,.
N/C(=N\OC(=O)Cc1ccccc1)c1ccc(Br)cc1,.,.,.,.,.,.
Cc1cc(C(=O)N/N=C/c2ccc[nH]2)n[nH]1,4.4,.,.,.,.,.
CCCCCc1ccc(-c2ccc(/C=C/C(=O)O)cc2)nc1,4.6,.,78,.,.,.
COC(=O)Cc1c(C(=O)OC)nnn1-c1ccc(OC(F)(F)F)cc1,.,.,.,.,.,.
CN1CCN(c2nc3c(c(=O)[nH]c(=O)n3C)n2Cc2ccc([N+](=O)[O-])cc2)CC1,/,/,/,.,/,/
COc1cccc(/C=N/NC(=O)c2ccc(-c3ccccc3)cc2)c1O,.,.,.,.,.,.
Fc1ccccc1NC(=S)N(CCN1CCCCC1)Cc1ccco1,.,.,.,.,.,.
